WT yeast gro inh – growth inhibition of WT strain, primary screen, mitochondrial fusion inhibitor project, WT and mutant strains, chemical genetic; AID 1362, 2008; inhibition, % at 10 µM; mitochondrial fusion phenotypic screen; 190,000 tested, 2.1% active; in the data active = inhibition above about 58%; tested in S. cerevisiae
L major viab – Leishmania major promastigote growth inhibition, primary screen | 200,000 tested, 9% active | inhibition, % at 10 µM | Leishmania major promastigotes, resazurin fluorescence viability;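 note: promastigotes grown with compound for 44 hours at 28 °C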
Diaph inh CS – diaphorase inhibitors and chemical oxidizers, primary screen, counter-screen for diaphorase-coupled primary assays, biochemical, uHTS, resorufin fluorescence | diaphorase resazurin-to-resorufin fluorescence, NADH, 16 min; bacterial (C. kluyveri) enzyme, not human | inhibition, % at 20 µM | 190,000 tested, 0.69% active;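 active = primary screen inhibition at 20 µM above a set limit, cut at about 50% in these data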;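 note: plate controls were DMSO with full reaction for no effect and wells lacking NADH for full effect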
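System: Diaphorase enzyme from Clostridium kluyveri | Amount: Enzyme working solution with 0.14 U/mL diaphorase | Benchmarks: No-NADH positive control and DMSO neutral control | Signal: Fluorescence of resorufin formed from resazurin, Ex 544/Em 590 nm | Schedule: 16-min room-temperature incubation before reading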
Diaphorase act – compounds boosting diaphorase resazurin reduction – biochemical, uHTS, resorufin fluorescence, counter-screen for diaphorase-coupled primary assays, primary screen | Diaphorase/resazurin coupled assay, 16 min; hits give high values; 1 = vehicle wells, 0 = NADH-free wells | activation factor at 20 µM | 190,000 tested, 0.005% active | AID 1229, 2008;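 active = diaphorase activity raised at least twofold by the compound at 20 µM; inactive = activation factor below 2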
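Material: Purified diaphorase enzyme from Clostridium kluyveri | Buffer or medium: 50 mM HEPES pH 7.4 with 4.542 mM MgCl2, 0.005% Tween 20 | Times: 16 min enzyme reaction, ambient temperature | Signal: Red resorufin fluorescence at 544/590 nm excitation/emission | Measure: Increased resorufin signal from activators or reducing compounds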
G6PDH CS – L. mesenteroides G6PDH inhibitors, counter-screen for G6PDH-coupled screening assays, biochemical, Leuconostoc mesenteroides enzyme; inhibition, % at 5 µM; AID 1020, 2008; glucose-6-phosphate dehydrogenase [Leuconostoc mesenteroides]; Purified L. mesenteroides G6PDH, diaphorase/resazurin coupled fluorescence, 45 min; 200,000 tested, 0.12% active
* marks the source's active call; other numbers are inactive results; . = no result given. Rows were chosen to be rich in hits. Some 11% of all compounds tested hit in one or more screens of this group. Cut-off read from the data, not from the text of the source, unless noted: active = inhibition above about 50%; inactive = the rest.

SMILES	WT yeast gro inh	L major viab	Diaph inh CS	Diaphorase act	G6PDH CS
COc1ccc(OC)c(C(c2nnnn2Cc2ccccc2)N2CCN(C3CCCCC3)CC2)c1 (centres undefined)	-7	7	29	0.7	-24
CCCOc1ccc(/C=N/Nc2ccccc2[N+](=O)[O-])c(O)c1	17	-9	8	0.9	20
O=C(Nc1nnc(-c2ccccc2)o1)Nc1ccc(F)cc1F	3	7	-4	1	0
CCOC(=O)c1c(NC(=O)CSc2nc3cc(Cl)ccc3c(=O)n2Cc2ccco2)sc(C(=O)N(C)C)c1C	7	78*	25	0.7	-33
COc1ccc(-n2cnnc2SCC(=O)Nc2cccnc2Cl)cc1	10	-14	-9	1.1	-3
CCOC(=O)c1cc2c(ccn2C)n1Cc1ccccc1Cl	69*	10	19	0.8	13
Cc1onc(-c2ccccc2Cl)c1C(=O)Nc1sc2c(c1C(N)=O)CCC(C)C2 (centres undefined)	69*	30	27	0.7	10
CC1(C)CC(NC(=O)c2sc3cc(Cl)ccc3c2Cl)CC(C)(C)N1	16	101*	3	1	-2
Cn1c(Cl)c(/C=N/OC(=O)c2ccccc2Cl)c2ccccc21	24	-10	-1	1	-14
COc1ccc(/C=C\C(=O)c2c(O)ccc3c(C)cc(=O)oc23)cc1OC	9	100*	6	0.9	2
COC(=O)c1cn(-c2ccccc2)nc1-c1ccncc1	9	-1	-3	1	8
Cc1ccc(NC(=O)CN(C)C(=O)/C=C/c2cccs2)cc1	-10	-3	9	0.9	-9
CCn1c2ccccc2c2nnc(SCC(=O)NC(CC(C)C)C(=O)OC)nc21 (centres undefined)	-15	0	20	0.8	9
O=C(O)c1ccc(N/N=C/c2ccc(-c3ccccc3)cc2)cc1	68	6	33	0.7	-5
c1ccc(Cn2c(SCc3cn4cccnc4n3)nnc2-c2ccco2)cc1	76*	-7	19	0.8	-5
O=C1C=C(c2ccccc2)C(=O)N1Nc1ccccc1	87*	-7	12	0.9	0
COc1ccc(C2C(C#N)=C(N)OC3=C2C(=O)CC(C)(C)C3)cc1OC (centres undefined)	4	-1	24	0.8	10
CCOC(=O)CN(C(=O)CSc1nnc2c(n1)[nH]c1ccc(OC)cc12)c1ccc(F)cc1	-5	90*	30	0.7	5
O=C1N(CC(=O)N2CCc3ccccc32)CCN1Cc1ccccc1Cl	13	-14	4	1	1
COc1cccc(C(=O)N2CCN(C3CCC(c4ccccc4)CC3)CC2)c1 (centres undefined)	6	89*	12	0.9	0
CCOC(=O)c1cc2c(ccn2C)n1Cc1ccccc1C	21	7	29	0.7	-27
O=C(c1ccc(S(=O)(=O)N2CCc3ccccc3C2)cc1)N1CCCCC1	-3	5	14	0.9	2
Cc1ccc(OCCCCn2ccnc2C)c(C)c1	23	89*	14	0.9	4
Cc1c(-c2cccc(Cl)c2)nc2ccccc2c1C(=O)OCC(=O)Nc1ccc2c(c1)OCO2	15	58*	18	0.8	20
N#CC1=C(N)N(c2ccc(Oc3ccccc3)cc2)C(=O)C1	1	91*	32	0.7	-23
SMILES	WT yeast gro inh	L major viab	Diaph inh CS	Diaphorase act	G6PDH CS
CC(=O)Nc1ccc(NC2=C/C(=N/S(=O)(=O)c3cccs3)c3ccccc3C2=O)cc1	21	100*	8	0.9	44
CCN(CC)Cc1c(CC(C)C)oc(C)c1C(=O)O	-1	-7	0	1	23
Cc1[nH]c2ccccc2c1C(=O)CN1CCN(C/C=C/c2ccccc2)CC1	-9	83*	-6	1.1	-3
COCCNC(=O)CC(=O)N/N=C/c1ccc(C(=O)OC)cc1	-10	-5	11	0.9	14
Fc1cccc(Cc2noc(CN3CCC(c4ccncc4)CC3)n2)c1	20	95*	6	0.9	24
CC(C)Cn1c(N)c(C(=O)COC(=O)CCc2nc3ccccc3s2)c(=O)n(C)c1=O	5	2	7	0.9	-1
N#Cc1c(-c2ccco2)cc(C2CC2)nc1N	18	4	5	1	12
COc1ccc(OC)c(-c2cc(C(=O)Nc3c(C)nn(Cc4ccccc4Cl)c3C)no2)c1	37	52*	24	0.8	-5
Cc1ccc(C(=O)NC2CC3CCC(C2)N3Cc2ccco2)cc1 (centres undefined)	-15	57*	4	1	2
CN(C1=C(N2CCCCC2)C(=O)c2ccccc2C1=O)c1ccccc1	76*	65*	28	0.7	35
COc1ccc(CN2CCN(S(=O)(=O)c3ccc(NC(C)=O)cc3)CC2)cc1OC	12	6	12	0.9	8
COc1ccc(Nc2nc(Nc3ccc(OC)cc3OC)nc(N3CCN(C)CC3)n2)c(OC)c1	22	77*	8	0.9	0
N#Cc1cc2ccc(N3CCOCC3)cc2cc1C#N	8	99*	16	0.8	48
Cc1nc2ccc(NC(=O)c3ccc(Cl)c(S(=O)(=O)N(C)c4ccccc4)c3)cc2s1	2	100*	21	0.8	-3
Nc1c(S(=O)(=O)c2ccccc2)csc1C(=O)O	-5	-9	2	1	2
CCOC(=O)c1c(C)oc2c1c(C(c1cccnc1)N1CCN(C)CC1)c(O)c1ccccc12 (centres undefined)	.	.	29	0.7	31
COc1ccc2nc(NC(=O)CCn3cccc3)sc2c1	-12	56*	12	0.9	4
CCN(CCCNC(=O)CN(C)S(=O)(=O)c1cccc2nsnc12)c1ccccc1	3	19	18	0.8	4
CCCNC(=O)Cn1cnc2sc(C(=O)NCCN(CC)CC)c(C)c2c1=O	3	-3	3	1	8
